Laboratory results published in ChEMBL document CHEMBL1153540, “Structure-based optimization of arylamides as inhibitors of soluble epoxide hydrolase” (J Med Chem, 2009).

Experiments:
[1] = Plasma concentration in Sprague-Dawley rat at 5 mg/kg, po after 4 hrs by LC-MS/MS analysis; type: ADME, organism-based; set-up: dose 5 mg/kg, route oral
Procedure, shortened: (§1)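 Male Sprague-Dawley rats fitted with jugular catheters, fed, three per compound, dosed orally at 5 mg/kg. Vehicle was 1% CMC/0.2% Tween80 in water, or 80% PEG 400/20% pH 2 30 mM citric acid, depending on compound. Serial heparinized blood taken at 1, 2, 4 and 6 h. Plasma proteins precipitated with acetonitrile; compound quantified by LC/MS/MS in MRM mode.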

[2] = Plasma concentration in Sprague-Dawley rat at 5 mg/kg, po after 1 hr by LC-MS/MS analysis; type: ADME, organism-based; set-up: dose 5 mg/kg, route oral; procedure, shortened: as §1
[3] = Plasma concentration in Sprague-Dawley rat at 5 mg/kg, po after 2 hrs by LC-MS/MS analysis; type: ADME, organism-based; set-up: dose 5 mg/kg, route oral; procedure, shortened: as §1
[4] = Aqueous solubility at pH 7.4; type: physicochemical

| concentration at 4 h [1] [nM] | concentration at 1 h [2] [nM] | concentration at 2 h [3] [nM] | solubility [4] [µg/mL] | SMILES |
| --- | --- | --- | --- | --- |
| 3600 |  |  |  | CS(=O)(=O)c1ccc(C(CCNC(=O)c2ccc(C#N)cc2)c2ccc(F)cc2)cc1 (stereo not given) |
| 100 | 300 | 200 | < 0.1 | O=C(NCCC(c1ccc(F)cc1)c1ccc(F)cc1)c1ccc(OCC(F)(F)F)nc1 |
